ERAP1 inh: blocks human ERAP1 aminopeptidase activity; recombinant ERAP1, Leu-AMC fluorescence, 60 min; inhibition, % at 10.7 µM; 0.15% of 340,000 active;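 active means mean replicate inhibition of at least 30%, or all replicates individually reaching that 30% level; inactive means mean below 30% and not every replicate reaching it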;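 further: 0% = neutral control wells and 100% = L-leucinethiol positive control wells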
DENV2 CPE rescue: DENV2-induced cell death inhibition | DENV2-infected cells, cytopathic effect rescue, plate reader | CPE inhibition, % at 9.99 µM | 1.7% of 350,000 active | AID 651640; in the data active means CPE inhibition above about 20%, passing the limit was not always enough; inconclusive means no clear call, values can overlap the other calls; tested in BHK-21 cells;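 further: 0% = median of neutral control wells and 100% = median of positive control wells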
SIRT5 inh: inhibitors of human sirtuin-5 desuccinylase; AID 652115; 1.1% of 330,000 active; inhibition, % at 15 µM; Purified SirT5, succinyl-peptide AMC, trypsin-coupled fluorescence; in the data active means inhibition above about 15%; inconclusive means no clear call, values can overlap the other calls
Target sequence (Q9NXA8 whole entry, looked up): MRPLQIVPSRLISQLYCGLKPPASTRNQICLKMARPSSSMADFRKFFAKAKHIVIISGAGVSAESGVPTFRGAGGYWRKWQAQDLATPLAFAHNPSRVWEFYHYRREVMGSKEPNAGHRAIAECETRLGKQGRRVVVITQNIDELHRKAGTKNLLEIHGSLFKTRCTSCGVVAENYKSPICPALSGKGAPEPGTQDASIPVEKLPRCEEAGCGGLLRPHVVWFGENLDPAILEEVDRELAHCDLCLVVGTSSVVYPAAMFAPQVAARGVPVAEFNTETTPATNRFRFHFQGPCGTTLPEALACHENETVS
CAL PDZ FP-1: inhibitors of human CAL PDZ peptide binding. Q9HD26. purified CAL PDZ, TMR-peptide fluorescence polarization, 1 h. inhibition, % at 20 µM. 0.02% of 330,000 active;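 active means highest replicate inhibition of at least 40%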;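 further: plate controls were DMSO neutral control wells for no effect and unlabeled competitor peptide control wells for full effect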
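System: purified tagged CAL PDZ domain construct (CerCALP). Schedule: 1 h incubation at room temperature before polarization reading. Medium: 25 mM sodium phosphate pH 7.4, 150 mM NaCl, TCEP, IgG, Thesit. Read-out: percent inhibition from loss of millipolarization. Measured by: FP readout, S and P plane fluorescence. Probe or stimulus: fluorescent TMR peptide probe.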
S100A4 MyoIIA: inhibitors of human S100A4 binding to myosin IIA peptide; P26447; S100A4/TAMRA-MyoIIA peptide fluorescence polarization; inhibition, % at 10.7 µM; 0.14% of 360,000 active;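 active means mean inhibition of at least 70% across replicates, with every replicate also reaching that level; inconclusive means mean inhibition reaches 70% but some replicates fall short; inactive means mean inhibition below 70%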
Target sequence (P26447 whole entry, looked up): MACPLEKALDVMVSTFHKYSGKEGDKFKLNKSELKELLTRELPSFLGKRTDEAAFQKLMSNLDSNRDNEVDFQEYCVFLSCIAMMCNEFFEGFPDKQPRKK
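System – human S100A4 monomer protein, biochemical binding assay · Buffer or medium – Calcium-containing HEPES buffer, pH 7.2 · Timing – 5 min between mix addition and reading · Also added – TAMRA-labelled myosin IIA heavy-chain peptide probe, 5 nM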
CAL PDZ FP-2: blocks peptide binding to the human CAL PDZ domain; Q9HD26; purified CAL PDZ, TMR-peptide fluorescence polarization, 1 h; inhibition, % at 24.9 µM; 0.92% of 300,000 active;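 active means mean inhibition of at least 30% with at least half of replicates also reaching 30%; inconclusive means no clear call, values can overlap the other calls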;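 further: 0% = DMSO neutral control and 100% = excess unlabeled competitor peptide PRC23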
* marks the source's active call; other numbers are inactive results; ? = inconclusive; nt = no result given. This is a sample that favours compounds with a hit; in the whole collection about 2.9% have one here.

SMILES | ERAP1 inh | DENV2 CPE rescue | SIRT5 inh | CAL PDZ FP-1 | S100A4 MyoIIA | CAL PDZ FP-2
Cc1ccc(C(=O)COC(=O)c2ccc3c(c2)C(=O)N(c2cccc4ncccc24)C3=O)cc1 | 8 | -2 | 18* | 0 | 7 | 3
COc1cccc(CNC(=O)C[C@@H]2C=C[C@@H](NS(=O)(=O)c3ccccc3OC)[C@H](CO)O2)c1 | 0 | -2 | -7 | nt | -2 | nt
CCCC(=O)Nc1ccc2c(c1)OC[C@@H](C)N(Cc1ccccn1)C[C@@H](C)[C@H](OC)CN(C)C2=O | 7 | 1 | 3 | nt | 6 | nt
C[C@@H]1CN([C@@H](C)CO)S(=O)(=O)c2ccc(/C=C/c3ccccc3)cc2O[C@@H]1CN(C)C(=O)C1CC1 | 0 | 2 | 17* | nt | -6 | nt
C[C@H](CO)N1C[C@H](C)[C@H](CN(C)Cc2ccccn2)Oc2ncc(-c3ccc(C#N)cc3)cc2C1=O | 0 | 2 | -2 | nt | 4 | nt
COc1cccc(C#Cc2cnc3c(c2)C(=O)N([C@@H](C)CO)C[C@@H](C)[C@H](CN(C)C(C)=O)O3)c1 | 0 | -2 | -2 | nt | -6 | nt
COc1ccc(S(=O)(=O)Nc2ccc3c(c2)CC(=O)N([C@H](C)CO)C[C@H](C)[C@H](CN(C)S(=O)(=O)c2ccc(Cl)cc2)O3)cc1 | 0 | -10 | 5 | nt | -2 | nt
O=C(C[C@@H]1CC[C@H]2[C@@H](COC[C@@H](O)CN2Cc2cccc(F)c2)O1)NCC1CCCCC1 | 2 | -5 | -4 | nt | -12 | nt
O=C(COc1ccc(F)cc1)Nc1nc2c(s1)CCCC2 | -6 | -8 | 0 | -1 | 1 | -2
COC(=O)[C@]1(Cc2ccccc2)N[C@H](CN(C)C(=O)Nc2ccc(Cl)cc2)[C@@H]2C(=O)N(Cc3ccccc3)C(=O)[C@@H]21 | -2 | 22* | 3 | -1 | -3 | 5
O=C(C[C@H]1CC[C@@H]2[C@H](COC[C@@H](O)CN2S(=O)(=O)c2ccccc2)O1)Nc1ccccc1 | -3 | 7 | -3 | nt | 1 | nt
O=C(CCN1CCCCC1)N[C@H]1CC[C@H](CCn2cc(-c3ccccc3)nn2)O[C@@H]1CO | -1 | 0 | 3 | nt | 124* | nt
Cc1noc(C)c1S(=O)(=O)Nc1ccc2c(c1)CC(=O)N([C@H](C)CO)C[C@@H](C)[C@H](CN(C)Cc1ccncc1)O2 | 4 | 1 | -4 | nt | -6 | nt
C/C=C/c1ccc([C@H]2[C@@H](CO)N3C(=O)CN(S(=O)(=O)c4cccc(F)c4)C[C@@H]23)cc1 | 0 | 43* | 0 | nt | 4 | nt
CCC(=O)Nc1ccc2c(c1)C(=O)N(C)C[C@H](OC)[C@H](C)CN(C(C)=O)[C@@H](C)CO2 | -2 | -5 | -4 | nt | 3 | nt
C[C@H]1CN([C@@H](C)CO)S(=O)(=O)c2ccc(/C=C/c3ccccc3)cc2O[C@@H]1CN(C)C(=O)C1CC1 | -1 | 6 | 9 | nt | -11 | nt
O=C(N[C@H]1CC[C@H](CCNC(=O)C2CCCCC2)O[C@@H]1CO)c1ccncc1 | -2 | 28* | -4 | nt | 15 | nt
COc1ccc2c3c([nH]c2c1)[C@H](CO)N(Cc1ccccc1OC)CC31CN(C)C1 | 53* | -4 | nt | nt | -5 | nt
COc1ccc(CN(C)C[C@@H]2Oc3ccc(NC(=O)CCC(F)(F)F)cc3C(=O)N([C@@H](C)CO)C[C@H]2C)cc1 | 2 | -3 | -5 | nt | -12 | nt
Cc1cccc(S(=O)(=O)N2CCCCN3[C@@H](CO)[C@H](c4ccc(-c5ccccc5)cc4)[C@@H]3C2)c1 | -3 | -1 | 22* | nt | 8 | nt
CC(=O)N1[C@H](CO)[C@@H](c2ccccc2)[C@H]1CN(CC(C)C)C(=O)c1ccccn1 | nt | 11 | 0 | nt | 0 | nt
O=C(NCc1nnc(SCC(=O)N2CCCCC2)o1)c1c(F)cccc1Cl | -3 | ? | -2 | -1 | 4 | 78*
COc1cc(NC(=O)C2CCCN(S(=O)(=O)c3cccc4nsnc34)C2)cc(OC)c1 (centres undefined) | nt | nt | nt | -1 | nt | 58*
COc1ccc(CN(C)C[C@H]2Oc3ccc(NS(=O)(=O)c4ccc(F)cc4)cc3C(=O)N([C@H](C)CO)C[C@H]2C)cc1 | -1 | 4 | -3 | nt | 11 | nt
CN(C)CC(=O)N1[C@@H](C#N)[C@H](c2ccc(C#CC3CCCC3)cc2)[C@@H]1CO | 3 | 23* | 1 | nt | 2 | nt
SMILES | ERAP1 inh | DENV2 CPE rescue | SIRT5 inh | CAL PDZ FP-1 | S100A4 MyoIIA | CAL PDZ FP-2
C[C@H]1[C@@H](Cc2cc(Cl)cc(Cl)c2)N(c2ccccc2)c2ccccc2CN1Cc1ccccc1 | nt | 43* | -1 | nt | 9 | nt
COc1ccc2c(c1)CO[C@@]21O[C@H](CCO)C[C@H](O)[C@H]1O | 1 | -4 | -3 | nt | -15 | nt
C[C@@H]1CCCCO[C@@H](CN(C)CC2CCCCC2)[C@@H](C)CN([C@@H](C)CO)C(=O)c2cc(NS(=O)(=O)c3ccc(F)cc3)ccc2O1 | -10 | 4 | 19* | nt | 1 | nt
CCCNC(=O)c1ccccc1NS(=O)(=O)c1ccc2c(c1)OCCO2 | nt | nt | nt | -2 | nt | 69*
O=S(=O)(c1ccc(-c2ccccc2)cc1)N1CCN(Cc2ccc(OCCO)cc2)CC1 | -2 | 1 | 9 | nt | 8 | nt
O=C(N[C@H]1CC[C@H](CCNS(=O)(=O)c2ccc(Cl)cc2)O[C@H]1CO)c1cnccn1 | 0 | 9 | 32* | nt | -12 | nt
Cc1ccccc1Oc1nc2c(c(=O)n(C)c(=O)n2C)n1C | 0 | 6 | -2 | -1 | 15 | -3
O=C(Cn1nc(-c2ccc(F)cc2)ccc1=O)Nc1ccc2c(c1)OCCO2 | 2 | -4 | -3 | -3 | 1 | -3
O=C(Cc1cccnc1)N[C@H]1CC[C@@H](CCn2cc(Cc3ccccc3)nn2)O[C@@H]1CO | 0 | 5 | 0 | nt | -6 | nt
C[C@@H]1CN([C@@H](C)CO)C(=O)c2cc(NC(=O)Nc3ccccc3)ccc2O[C@@H](C)CCCCO[C@H]1CN(C)C | -2 | 20 | -3 | nt | -3 | nt
O=C(Nc1ccccc1)N1CCCCN2[C@@H](CO)[C@H](c3ccc(C4=CCCCC4)cc3)[C@@H]2C1 | 4 | -36 | 1 | nt | 1 | nt
Cc1cccc2c(N=O)c(O)n(CCc3ccccc3)c12 | -1 | 0 | 16* | -4 | -4 | -4
N#C/C(C(=O)NCCc1ccccc1)=C1/N=C(NC(=O)c2cccs2)c2ccccc21 | 10 | 0 | -5 | 0 | -7 | -1
CCCCNC(=O)C1(C)CCN1C(=O)c1ccccc1Br (centres undefined) | -1 | ? | -22 | nt | ? | nt
CCOc1ccc(N2CC(C(=O)NNC(=O)c3ccc(Br)cc3)CC2=O)cc1 (centres undefined) | -2 | 6 | 1 | 0 | 73* | 0
O=C(Nc1ccccc1)N1CCCCN2[C@H](CO)[C@H](c3ccc(Br)cc3)[C@H]2C1 | -2 | 32* | 1 | nt | -9 | nt
